Assay outcomes as filed in PubChem BioAssay.
TCR CD3 inh: human TCR-CD3 binding inhibition; 0.37% of 360,000 active; inhibition, % at 9.4 µM; AID 651800; TAMRA-labeled TCR probe fluorescence, biochemical;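 note: recombinant mutant TCR 2C K166C tagged with TAMRA read by polarization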
LEDGF integ inh: blocks HIV-1 LEDGF/p75-dependent DNA integration; inhibition, % at 3.7 µM; TR-FRET IN-LEDGF/p75 DNA integration, Eu/Cy5; 0.64% of 370,000 active; AID 743269;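 active = inhibition above the screen-wide mean plus 3 SD, cut at about 13% in these data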;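 note: signal is the Cy5 over europium emission ratio at 671 and 618 nm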
HTRA1 inh: blocks human HTRA1 serine peptidase | Q92743 | recombinant HTRA1, FP-rhodamine activity-based probe, fluorescence polarization | inhibition, % at 5.96 µM | 0.5% of 340,000 active; in the data active = inhibition above about 36%
SIAE inh: blocks human sialic acid acetylesterase; SIAE FP-Rh probe binding, fluorescence polarization; 0.69% of 370,000 active; inhibition, % at 9.66 µM;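 active = inhibition above a cutoff: mean of compounds within the control limits plus 3 SD of those, cut at about 17% in these data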
ABHD4 inh: ABHD4 (mouse) inhibition, primary FP screen; AID 720543; purified mABHD4, FP-Rh probe fluorescence polarization; inhibition, % at 8.92 µM; Q8VD66; 0.54% of 370,000 active;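 active = inhibition exceeding the mean over every tested compound plus 3 SD, cut at about 30% in these data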
Target sequence (Q8VD66 whole entry, looked up): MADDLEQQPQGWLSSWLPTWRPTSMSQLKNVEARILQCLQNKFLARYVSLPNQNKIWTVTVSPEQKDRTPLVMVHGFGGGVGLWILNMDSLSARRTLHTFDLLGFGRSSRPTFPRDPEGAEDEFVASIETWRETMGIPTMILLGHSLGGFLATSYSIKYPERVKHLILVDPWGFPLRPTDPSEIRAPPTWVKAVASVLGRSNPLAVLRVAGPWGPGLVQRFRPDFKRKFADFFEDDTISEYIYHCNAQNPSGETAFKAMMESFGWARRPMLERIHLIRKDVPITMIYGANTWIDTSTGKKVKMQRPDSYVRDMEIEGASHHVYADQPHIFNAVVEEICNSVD
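Test system: mouse ABHD4 enzyme, wild type. Reagent: FP-Rh fluorescent activity-based probe, added after compound pre-incubation. Timing: pre-incubation 45 min, probe exposure 60 min, at 25 °C. Technique: FP readout, ex 525 nm / em 598 nm. Benchmarks: high control S159A mutant with DMSO, low control median of compound wells.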
TDP2 absorb: TDP2 (human) inhibition, absorbance primary screen; O95551; recombinant TDP2, T5PNP hydrolysis, p-nitrophenol absorbance 415 nm; inhibition, % at 12.8 µM; 0.34% of 370,000 active;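 active = inhibition above the mean of all tested compounds plus 3 SD, set per campaign, cut at about 25% in these data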
Target sequence (O95551 whole entry, looked up): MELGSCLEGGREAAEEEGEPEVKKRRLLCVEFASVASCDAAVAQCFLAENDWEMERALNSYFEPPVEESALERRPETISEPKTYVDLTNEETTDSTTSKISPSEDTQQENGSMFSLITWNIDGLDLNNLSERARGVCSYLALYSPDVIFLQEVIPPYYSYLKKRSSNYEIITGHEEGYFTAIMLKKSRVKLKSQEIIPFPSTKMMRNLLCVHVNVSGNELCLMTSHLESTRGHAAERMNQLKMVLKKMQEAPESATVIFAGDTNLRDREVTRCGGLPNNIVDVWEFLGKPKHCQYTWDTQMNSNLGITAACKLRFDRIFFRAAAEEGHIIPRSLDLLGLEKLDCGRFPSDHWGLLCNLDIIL
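Evaluation: % inhibition relative to enzyme-containing and enzyme-free wells. Material: recombinant human TDP2. Benchmarks: enzyme-free and DMSO wells. Timing: enzyme reaction with compound for 2 h at 37 °C. Compound dosing: 12.8 µM only. Measured by: p-Nitrophenol epi absorbance. Reagent: T5PNP substrate at 5 mM, a TopII-DNA adduct mimic. Replication: single well per compound.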
BSA probe FL: interferes with TAMRA-BSA probe, flagging TCR-CD3 hits | TAMRA-labeled BSA probe fluorescence counterscreen | shares compounds with TCR CD3 inh | inhibition, % at 9.4 µM | 10% of 1,200 active; in the data active = inhibition above about 23%
TCR-CD3 conf: TCR-CD3 interaction inhibition, confirmation; shares compounds with TCR CD3 inh; TAMRA-labeled TCR probe fluorescence binding assay; inhibition, % at 9.4 µM; 48% of 1,200 active
ABHD4 confirm: ABHD4 (mouse) inhibition, FP confirmation; 55% of 1,800 active; purified mABHD4, FP-Rh probe fluorescence polarization; inhibition, % at 8.92 µM; shares compounds with ABHD4 inh;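 active = mean inhibition across replicates above the hit cutoff set in the primary screen, cut at about 30% in these data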
IN multimer up: activates HIV-1 integrase multimerization in LEDGF counter-screen. 17% of 2,000 active. shares compounds with LEDGF integ inh. activation, % at 7.7 µM. TR-FRET HIV-1 integrase multimerization, biochemical; in the data active = activation above about 8.9%
TRFRET interf: TR-FRET optical interference, LEDGF/p75 integration counter-screen; inhibition, % at 7.7 µM; 2,000 tested, under 10 active; TR-FRET optical interference counterscreen, HIV-1 IN multimerization; AID 1053135; shares compounds with LEDGF integ inh;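 active = inhibition above the mean over all tested compounds plus 3 SD, which no compound reached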
IN-LEDGF confirm: confirmation of HIV-1 LEDGF/p75-dependent integration inhibitors. shares compounds with LEDGF integ inh. TR-FRET LEDGF/p75-dependent HIV-1 integration, biochemical. inhibition, % at 3.7 µM. 36% of 2,000 active; in the data active = inhibition above about 14%
SIAE confirm: human SIAE inhibition, confirmation; shares compounds with SIAE inh; SIAE FP-Rh activity-based probe, fluorescence polarization; inhibition, % at 9.66 µM; 13% of 2,300 active;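 active = mean inhibition of the replicates above the hit cutoff set in the primary screen, cut at about 17% in these data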;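 note: inhibitors lower polarization as more probe stays unbound to SIAE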
Large screens that a line does not name were inactive (follow-up assays come after a bar, where shown). Compounds with a hit are over-represented: about 2.2% of the library has one in this group of screens. Cut-off read from the data, not from the text of the source, unless noted: active = inhibition above about 19%; inactive = the rest.

CNC(=S)N/N=C/c1cc(Br)cc(Br)c1O	TCR CD3 inh 40, ABHD4 inh 31 | BSA probe FL inactive | TCR-CD3 conf 36 | ABHD4 confirm inactive
O=C(COC(=O)Cc1cccs1)Nc1ccc(OC(F)(F)F)cc1	TCR CD3 inh 62, SIAE inh 133, ABHD4 inh 108 | BSA probe FL inactive | TCR-CD3 conf inactive | SIAE confirm inactive
COc1ccccc1/C=C/C(=O)NCC(=O)N1CCC(N(C)C2CCCC2)CC1	none
COC(=O)[C@]12C[C@H](CC(=O)N3CCN(C(=O)c4ccco4)CC3)C(=O)N(Cc3ccc(Cl)cc3Cl)C1=C[C@H](COCc1ccccc1)O[C@@H]2C	none (no result: TCR CD3 inh, HTRA1 inh)
CC(=O)Nc1ccc(C(=O)N/N=C/c2cc(Br)cc(Br)c2O)cc1	TCR CD3 inh 40, SIAE inh 33 | BSA probe FL inactive | TCR-CD3 conf 42 | SIAE confirm inactive
O=C(CCc1ccc(S(=O)(=O)N2CCOCC2)cc1)N/N=C/c1ccc(O)c(O)c1O	TCR CD3 inh 28, LEDGF integ inh 17, SIAE inh 28 | BSA probe FL inactive | TCR-CD3 conf 25 | IN multimer up 18 | TRFRET interf inactive | IN-LEDGF confirm 27 | SIAE confirm inactive
C=CCn1c(=O)[nH]c2nc3cc(N=CN(C)C)c(C)cc3nc2c1=O	none
CC(Sc1ccc2nnc(-c3ccc(F)cc3)n2n1)C(=O)O (configuration not stated)	none
COC1=C[C@H](C(=O)NCc2ccccn2)[C@@]2(C)Cc3ccccc3[C@H]2CC1=O	none (no result: TCR CD3 inh, HTRA1 inh)
C#CCN1CC(COc2ccccc2)Oc2cccc(Oc3ccc(SC)c(C)c3)c2S1(=O)=O (configuration not stated)	none (no result: HTRA1 inh)
COc1ccc(C(=O)OCC(=O)N2CCc3ccccc3C2)cc1OC	none
CC(C)C1Nc2c(O)cc(Cl)c([N+](=O)[O-])c2C2C=CCC21 (configuration not stated)	TCR CD3 inh 20, LEDGF integ inh 26, SIAE inh 22, ABHD4 inh 58 | BSA probe FL inactive | TCR-CD3 conf inactive | ABHD4 confirm 35 | IN multimer up inactive | TRFRET interf inactive | IN-LEDGF confirm inactive | SIAE confirm inactive
Nc1ccc2c(c1)C/C(=C/c1ccco1)C2=O	TCR CD3 inh 22, LEDGF integ inh 49, SIAE inh 23 | BSA probe FL inactive | TCR-CD3 conf inactive | IN multimer up 19 | TRFRET interf inactive | IN-LEDGF confirm 25 | SIAE confirm inactive
COc1cc(C(=O)OCC(=O)N2CCCC2=O)cc(OC)c1C	TCR CD3 inh 43, SIAE inh 17, ABHD4 inh 45 | BSA probe FL inactive | TCR-CD3 conf inactive | ABHD4 confirm inactive | SIAE confirm inactive
C[C@](N)(Cc1ccc(O)c(O)c1)C(=O)O	TCR CD3 inh 22, LEDGF integ inh 60, SIAE inh 18 | BSA probe FL inactive | TCR-CD3 conf inactive | IN multimer up inactive | TRFRET interf inactive | IN-LEDGF confirm inactive | SIAE confirm inactive
Cc1cc2cc(CNC(=O)C(C)Oc3ccccc3)ccc2n1C (configuration not stated)	TCR CD3 inh 45, ABHD4 inh 34 | BSA probe FL inactive | TCR-CD3 conf inactive | ABHD4 confirm inactive
COc1cc(C(=O)NCC(c2ccc(F)cc2)N2CCOCC2)ccc1OCc1ccccc1Cl (configuration not stated)	none
C[C@H](O)[C@@H]1CN2CCc3c([nH]c4cccc(-c5ccccc5)c34)[C@@H]2C[C@@H]1N(C)C(=O)c1ccco1	none (no result: TCR CD3 inh, HTRA1 inh)
CN(CCC#N)c1ccc(/C=C(\C#N)c2ccccn2)cc1	TCR CD3 inh 81, ABHD4 inh 89 | BSA probe FL inactive | TCR-CD3 conf inactive | ABHD4 confirm inactive
C[C@H](CO)N1C[C@H](C)[C@@H](CN(C)S(C)(=O)=O)Oc2ccc(NS(=O)(=O)c3cn(C)cn3)cc2C1=O	none
CCNC(=O)N1CCN(c2ccc(N3CCN(C(=O)NCC)[C@H](C)C3)c(C)c2)[C@H](C)C1	none (no result: HTRA1 inh)
CCOC(=O)N1CCc2cc(OC)c(OC)c3c2c1cc1cc(OC)c(OC)cc13	TCR CD3 inh 27, ABHD4 inh 63 | BSA probe FL inactive | TCR-CD3 conf inactive | ABHD4 confirm 69
CCCCc1nc(SCC(=O)Nc2nnc(CCCC)s2)n[nH]1	none
CCNc1ccccc1CP(=O)(c1ccccc1)c1ccccc1O (configuration not stated)	TCR CD3 inh 51, SIAE inh 35, ABHD4 inh 77 (no result: HTRA1 inh) | BSA probe FL inactive | TCR-CD3 conf inactive | ABHD4 confirm 46 | SIAE confirm inactive
CC(=C1SC(=S)NC1=O)c1ccc(Cl)c(O)c1	none (no result: HTRA1 inh)
C/C(=N\NC(=O)c1ccc(N2CCCC2=O)cc1)c1ccc(O)cc1O	TCR CD3 inh 24, SIAE inh 22 | BSA probe FL inactive | TCR-CD3 conf inactive | SIAE confirm inactive
Nc1ccc2nc3c(=O)n(CCc4ccccc4)c(=O)[nH]c3nc2c1	TCR CD3 inh 27, ABHD4 inh 40 (no result: HTRA1 inh) | BSA probe FL 26 | TCR-CD3 conf 21 | ABHD4 confirm 30
Clc1ccc(CN2CCN(N=Cc3cccc(OCc4ccccc4)c3)CC2)cc1	none (no result: TCR CD3 inh, HTRA1 inh)
